Data published in ChEMBL document CHEMBL1146034, “Synthesis, DNA affinity, and antiprotozoal activity of linear dications: Terphenyl diamidines and analogues” (J Med Chem, 2006).
pIC50: −log10 of the molar value. Active and inactive are the calls of the source. No cut-off for these calls is given here.

Legend:
Plasmodium falciparum = test: Antiprotozoal activity against Plasmodium falciparum K1; format: functional, organism-based
Procedure, shortened: (§1)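 Run in vitro against T. b. rhodesiense strain STIB900 or P. falciparum strain K1. Values are from duplicate determinations.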

Mus musculus [1] = test: Antiprotozoal activity in mouse infected with Trypanosoma brucei rhodesiense STIB900 measured as average days of survival at 25 mg/kg, po; format: functional
Procedure, shortened: (§2)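 Acute STIB900 mouse model. Dosing ran for 4 days, given ip or po. The read-out was average days of survival post infection. Mice surviving 60 days parasite-free were scored as cures. Untreated infected mice served as controls.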

Mus musculus [2] = test: Antiprotozoal activity in mouse infected with Trypanosoma brucei rhodesiense STIB900 measured as survival upto 60 days at 25 mg/kg, po; format: functional, organism-based; parameters: dose 25 mg/kg
Procedure, shortened: (§3)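 Acute mouse model of T. b. rhodesiense STIB900 infection. Compound was given for 4 days, either intraperitoneally or orally, at the stated dose, with untreated infected controls. Read-outs were the number of mice alive and parasite-free at 60 days and the average days of survival.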

[3] = system: Trypanosoma brucei rhodesiense; test: Antiprotozoal activity against Trypanosoma brucei rhodesiense STIB900; format: functional, organism-based; procedure, shortened: as §1
[4] = Half life in B6C3F1 mouse liver microsome; format: ADME; conditions: liver microsomes
Procedure, shortened: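 Pooled male B6C3F1 mouse liver microsomes (0.5 mg/mL protein) in 100 mM phosphate pH 7.4 with 5 mM MgCl2 and 0.5% DMSO, run in duplicate. After 3 min preincubation at 37 °C, 2 mM NADPH started the reaction. Acetonitrile quench at 0–30 min, then LC-MS/MS (positive MRM). t1/2 = 0.693/slope of ln % parent remaining versus time.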

L6 = test: Cytotoxicity against rat L6 cells; format: functional, cell-based
Mus musculus [5] = test: Antiprotozoal activity in mouse infected with Trypanosoma brucei rhodesiense STIB900 measured as survival upto 60 days at 5 mg/kg, ip; format: functional, organism-based; parameters: dose 5 mg/kg; procedure, shortened: as §3
Mus musculus [6] = test: Antiprotozoal activity in mouse infected with Trypanosoma brucei rhodesiense STIB900 measured as survival upto 60 days at 20 mg/kg, ip; format: functional, organism-based; parameters: dose 20 mg/kg; procedure, shortened: as §3
Mus musculus [7] = test: Antiprotozoal activity in mouse infected with Trypanosoma brucei rhodesiense STIB900 measured as average days of survival at 5 mg/kg, ip; format: functional; conditions: route intraperitoneal; procedure, shortened: as §2
Mus musculus [8] = test: Antiprotozoal activity in mouse infected with Trypanosoma brucei rhodesiense STIB900 measured as average days of survival at 20 mg/kg, ip; format: functional; conditions: route intraperitoneal; procedure, shortened: as §2
Mus musculus [9] = test: Antiprotozoal activity in mouse infected with Trypanosoma brucei rhodesiense STIB900 measured as survival upto 60 days at 100 mg/kg, po; format: functional, organism-based; parameters: dose 100 mg/kg; procedure, shortened: as §3
Mus musculus [10] = test: Antiprotozoal activity in mouse infected with Trypanosoma brucei rhodesiense STIB900 measured as average days of survival at 100 mg/kg, po; format: organism-based; parameters: dose 100 mg/kg, route oral; conditions: in vivo; procedure, shortened: as §2

| Structure (SMILES) | pIC50 (Plasmodium falciparum) | Survival (Mus musculus [1]) [days] | Activity (Mus musculus [2]) | pIC50 [3] | half-life [4] [h] | pIC50 (L6) | Activity (Mus musculus [5]) | Activity (Mus musculus [6]) | Survival (Mus musculus [7]) [days] | Survival (Mus musculus [8]) [days] | Activity (Mus musculus [9]) | Survival (Mus musculus [10]) [days] |
| --- | --- | --- | --- | --- | --- | --- | --- | --- | --- | --- | --- | --- |
| N=C(NO)c1ccc(-c2ccc(-c3ccc(/C(N)=N/O)cc3)cc2)o1 | 5.18 | 16 | inactive | 4.17 |  |  |  |  |  |  |  |  |
| CONC(=N)c1ccc(-c2cnc(-c3ccc(C(=N)NOC)cc3)nc2)cc1 | 5.24 | 12.5 | inactive | 4.31 | > 1.5 | < 3.75 |  |  |  |  |  |  |
| CO/N=C(/N)c1ccc(-c2ccc(-c3ccc(C(=N)NOC)cc3)nc2)cc1 | 5.49 | >42.75 | inactive | 4.46 | 0.917 | < 3.78 |  |  |  |  |  |  |
| N=C(N)c1ccc(-c2ccc(-c3ccc(C(=N)N)cc3)o2)cc1 [FURAMIDINE] |  |  |  |  |  |  | inactive | inactive | 35.5 | >52.5 |  |  |
| CONC(=N)c1ccc(-c2ccc(-c3ccc(C(=N)NOC)cn3)cc2)nc1 | 5.92 | 12 | inactive | 4.08 | > 1.5 | < 3.80 |  |  |  |  |  |  |
| CONC(=N)c1ccc(-c2ccc(-c3ccc(C(=N)NOC)cc3)c(F)c2)cc1 | 5.38 | 37.25 | inactive | 4.29 | > 1.5 | 5.07 |  |  |  |  |  |  |
| N=C(N)c1ccc(-c2ccc(-c3ccc(C(=N)N)cc3)c(F)c2)cc1 | 9.00 |  |  | 8.70 |  |  | inactive |  | >51.75 |  |  |  |
| N=C(N)c1ccc(-c2ccc(-c3ccc(C(=N)N)o3)cc2)cc1 | 9.00 |  |  | 8.30 |  | 4.25 |  | inactive |  | 21.25 |  |  |
| N=C(N)c1ccc(-c2ccc(-c3ccc(C(=N)N)cc3)c(C(F)(F)F)c2)cc1 | 7.82 |  |  | 7.32 |  | 5.03 | inactive |  | 17.25 |  |  |  |
| N=C(N)c1ccc(-c2ccc(-c3ccc(C(=N)N)o3)cn2)cc1 | 8.00 |  |  | 8.70 |  | 4.51 |  |  | >41.75 | >53.5 |  |  |
| N=C(N)c1ccc(-c2ccc(-c3ccc(C(=N)N)cn3)cc2)nc1 | 8.00 |  |  | 7.33 |  |  |  |  | >60 |  |  |  |
| CONC(=N)c1ccc(-c2ccc(-c3ccc(C(=N)NOC)cc3)c(C(F)(F)F)c2)cc1 | 5.42 | 7.25 | inactive | 4.43 |  | 4.37 |  |  |  |  |  |  |
| N=C(N)c1ccc(-c2ccc(-c3ccc(C(=N)N)cc3)nc2)cc1 | 8.00 |  |  | 8.70 |  |  |  | Active | >42 | >60 |  |  |
| CONC(=N)c1ccc(-c2ccc(-c3ccc(C(=N)NOC)cc3)cc2)cc1 | 6.43 |  |  | 4.86 |  | 3.93 |  |  |  |  | inactive |  |
| N=C(NO)c1ccc(-c2ccc(-c3ccc(/C(N)=N\O)cc3)nc2)cc1 | 5.12 |  |  | 5.03 |  | < 3.74 |  |  |  |  |  | > 35.75 |
| N=C(N)c1ccc(-c2ccc(-c3ccc(C(=N)N)cc3)cc2)cc1 | 9.00 |  |  | 8.30 |  |  |  |  |  | >47.75 |  |  |
| COc1cc(-c2ccc(C(=N)N)cc2)c(OC)cc1-c1ccc(C(=N)N)cc1 | 7.43 |  |  | 7.82 |  | < 4.00 |  |  | >51.75 |  |  |  |
| CONC(=N)c1ccc(-c2ccc(-c3ccc(C(=N)NOC)cc3)o2)cc1 [PAFURAMIDINE] |  | >60 |  |  | < 0.25 |  |  |  |  |  |  |  |
| CO/N=C(\N)c1ccc(-c2ccc(-c3ccc(C(=N)NOC)cc3)cc2)o1 | 5.80 | 6.25 | inactive | 4.62 |  | < 3.69 |  |  |  |  |  |  |
| N=C(NO)c1ccc(-c2ccc(-c3ccc(/C(N)=N\O)cc3)cc2)cc1 | < 4.93 |  |  | 4.64 |  | < 3.68 |  |  |  |  | inactive | 24.75 |
| N=C(N)c1ccc(OCCCCCOc2ccc(C(=N)N)cc2)cc1 [PENTAMIDINE] |  |  |  |  |  |  |  | inactive |  | >42.75 |  |  |
| N=C(NO)c1ccc(-c2ccc(-c3ccc(/C(N)=N\O)cc3)cc2F)cc1 | 6.03 | 22.25 | inactive |  |  | 4.54 |  |  |  |  |  |  |
| CON=C(N)c1ccc(-c2ccc(-c3ccc(C(N)=NOC)cc3)cc2)cc1 |  |  |  |  | > 1.5 |  |  |  |  |  |  | 20.75 |
| N=C(NO)c1ccc(-c2ccc(-c3ccc(/C(N)=N\O)cc3)cc2C(F)(F)F)cc1 | 5.51 | 9 | inactive | 4.52 |  | 4.88 |  |  |  |  |  |  |
| N=C(N)c1ccc(-c2cnc(-c3ccc(C(=N)N)cc3)nc2)cc1 | 9.30 |  |  |  |  |  | inactive |  | 23.5 |  |  |  |
